An excerpt weighted towards active compounds, which were near 5.4% of everything screened.
aSyn 5UTR inh: MLPCN primary screen, SNCA 5' untranslated region; AID 1813, 2009; alpha-synuclein 5'UTR reporter, inhibitor activity; 300,000 compounds, 0.82% hits; inhibition, % (tested at 7.5 µM); in the data active means inhibition above about 60%;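 further: H4 neuroglioblastoma cells stably carrying SNCA 5'UTR luciferase fusion; 0% = DMSO wells and 100% = positive control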
Mdm2-MdmX inh: inhibitors of human Mdm2-MdmX association, primary screen, cell-based, luminescence, split luciferase, SaOS-2, uHTS. SaOS-2 split-luciferase Mdm2/MdmX complementation. inhibition, % at 8 µM. 330,000 compounds, 3% hits;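 active means inhibition of at least 50% at 8 µM in the primary screen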
Target sequence (O15151 whole entry, looked up): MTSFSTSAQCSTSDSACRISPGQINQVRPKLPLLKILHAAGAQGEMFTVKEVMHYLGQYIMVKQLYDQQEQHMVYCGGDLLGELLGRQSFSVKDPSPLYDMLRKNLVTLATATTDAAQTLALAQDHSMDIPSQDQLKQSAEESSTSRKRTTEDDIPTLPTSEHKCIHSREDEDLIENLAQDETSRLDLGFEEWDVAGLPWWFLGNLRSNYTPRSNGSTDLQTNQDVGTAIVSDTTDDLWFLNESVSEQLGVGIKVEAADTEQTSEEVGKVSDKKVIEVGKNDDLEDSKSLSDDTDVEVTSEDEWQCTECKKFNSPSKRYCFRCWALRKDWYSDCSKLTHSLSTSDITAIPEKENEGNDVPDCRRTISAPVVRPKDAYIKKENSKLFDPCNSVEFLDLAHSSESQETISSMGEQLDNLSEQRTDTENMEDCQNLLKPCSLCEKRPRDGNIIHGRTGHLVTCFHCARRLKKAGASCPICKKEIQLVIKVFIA
Target sequence (Q00987 whole entry, looked up): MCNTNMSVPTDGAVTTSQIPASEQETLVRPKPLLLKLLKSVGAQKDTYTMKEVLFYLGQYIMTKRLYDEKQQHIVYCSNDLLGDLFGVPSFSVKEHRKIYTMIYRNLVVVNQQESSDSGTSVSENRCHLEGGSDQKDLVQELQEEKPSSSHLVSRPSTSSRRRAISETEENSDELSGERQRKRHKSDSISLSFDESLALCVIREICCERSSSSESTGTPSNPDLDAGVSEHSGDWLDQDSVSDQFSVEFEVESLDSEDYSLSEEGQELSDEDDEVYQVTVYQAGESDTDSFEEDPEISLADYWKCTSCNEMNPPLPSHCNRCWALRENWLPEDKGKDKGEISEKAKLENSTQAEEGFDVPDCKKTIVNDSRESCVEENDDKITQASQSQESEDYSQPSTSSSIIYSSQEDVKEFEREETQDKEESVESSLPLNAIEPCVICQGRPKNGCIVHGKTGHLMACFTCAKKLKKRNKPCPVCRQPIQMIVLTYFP
T cruzi repl: inhibitors of intracellular T. cruzi growth, primary screen, luminescence, NIH3T3 host cells | inhibition, % (concentration not given with the values) | AID 1885, 2009 | T. cruzi beta-gal in NIH3T3, 90 h | 300,000 compounds, 1.4% hits;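 active means mean inhibition across valid replicates above about 55%, limit read from the data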;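 further: signal also drops with host cell toxicity which is not excluded here; 0% = plate median of DMSO wells and 100% = zero luminescence signal; higher percent means less beta-gal luminescence so fewer parasites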
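compound dosing = single 50 nL compound addition per well in DMSO | material = NIH/3T3 host cells with β-galactosidase reporter T. cruzi | input = 5,000 host fibroblasts per well | timing = ≥90 h infection period, 3 h prior cell attachment | read-out basis = percent inhibition of parasite-derived β-gal signal | detection = GalScreen β-gal luminescence, detergent lysis, 60 min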
CSC inhib: cancer stem cell viability inhibitors, primary screen, luminescence | cancer stem cell-like cells viability | inhibition, % at 7.5 µM | 300,000 compounds, 1.1% hits; in the data active means inhibition above about 75%; tested in HMLE shEcad cells
SKKanGAS inh: S. pyogenes SKKanGAS growth inhibitors in kanamycin, primary screen, streptokinase expression inhibitor project, SKKanGAS strain, BacTiter-Glo luminescence; inhibition, % at 7.5 µM; 300,000 compounds, 1.3% hits; 6 h;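 active means mean replicate score, as percent of positive control median, at least 50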;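 further: strain carries kanamycin resistance gene driven by streptokinase promoter and grows in 40 µg/ml kanamycin; loss of luminescence reflects streptokinase promoter inhibition or plain growth inhibition; 0% = median of DMSO wells and 100% = positive control at its reference dose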
Mdm2 MdmX conf: Mdm2-MdmX complex disruptors, retested hits, confirmation, luminescence, single concentration. shares compounds with Mdm2-MdmX inh. inhibition, % at 8 µM. Mdm2-MdmX binding, luminescent assay. AID 489028, 2010. 10,000 compounds, 55% hits; in the data active means inhibition above about 40%
FLuc counter: full-length luciferase signal inhibition, confirmation, counter-screen for Mdm2/MdmX interaction inhibitor project, cell-based, single concentration, SaOS-2 | shares compounds with Mdm2-MdmX inh | SaOS-2 full-length luciferase counterscreen, luminescence | inhibition, % at 8 µM | 6,200 compounds, 77% hits | AID 504607, 2011;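 active means mean inhibition at 8 µM reaching about 37%, which flags the compound as non-specific, limit read from the data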;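 further: p53-null SaOS-2 cells with luciferase driven by a doxycycline-inducible promoter; compound on cells about two nights before reading with doxycycline added after day one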
* = called active by the depositor; ? = inconclusive; . = no result given.

SMILES	aSyn 5UTR inh	Mdm2-MdmX inh	T cruzi repl	CSC inhib	SKKanGAS inh	Mdm2 MdmX conf	FLuc counter
CC(C)c1oc(=O)cc2c1[C@@H](O)[C@H]1OC(=O)[C@@]3(C)C[C@@H](O)[C@@H](O)[C@@]2(C)C13 (stereo partly drawn)	7	81*	-23	43	2	58*	30
Cc1ccc(-n2c(/C=C/c3ccccn3)nc3ccccc3c2=O)cc1	-28	59*	10	.	-11	17	.
O=c1[nH]c(=O)n(CCC2=CCCCC2)c(O)c1C=Nc1cccc(F)c1	16	20	-4	-11	7	.	.
Nc1ccccc1N=Cc1c(O)n(CCC2=CCCCC2)c(=O)[nH]c1=O	32	24	-9	96*	13	.	.
CC(=O)O[C@H]1C(=O)[C@@]2(C)C([C@H](OC(=O)c3ccccc3)[C@]3(O)C[C@H](O)C(C)=C1C3(C)C)[C@]1(OC(C)=O)CO[C@@H]1C[C@H]2O (stereo partly drawn)	4	30	13	1	0	.	.
c1ccc(Nc2ccc(Nc3ccccc3)cc2)cc1	.	8	.	27	.	.	.
COC(=O)C1=C(c2ccc(F)cc2OCc2ccccc2)C[C@@H]2CC[C@H]1N2C(=O)NCCCc1ccccc1	.	30	.	18	.	.	.
CCCCn1c(O)c(C(C)=Nc2cccc(C(=O)O)c2)c(=O)[nH]c1=O	-28	-21	6	-4	3	.	.
COc1cc(/C=C/c2nc3ccccc3c(=O)n2-c2ccc(O)cc2)ccc1O	12	77*	4	27	20	46*	95*
CCn1c(=O)cc(SCC(=O)N2CCC3(CC2)OCCO3)c2ccccc21	-34	53*	10	-1	1	39	.
C/C(=N\NC(=O)c1ccccc1Cl)c1c(O)n(C2CCCCC2)c(=O)[nH]c1=O	-7	2	-1	-12	10	.	.
Oc1ccccc1-[n+]1c(-c2ccccc2)cc(-c2ccccc2)cc1-c1ccccc1	-20	42	23	16	-4	.	.
O=C1C(=O)c2ccccc2-c2ccccc21	119*	99*	39	107*	86*	100*	0
CN1/C(=C\C=C\C2=[N+](C)c3ccc4ccccc4c3C2(C)C)C(C)(C)c2ccccc21	.	100*	.	115*	.	100*	0
CCCCCCCSc1cc(OC)c(CCN(C)C)cc1OC	?	74*	40	34	5	29	.
Cc1ccc(CN(Cc2ccccc2)C(=S)NCC(=O)N2CCC3(CC2)OCCO3)o1	17	-40	6	63	-4	.	.
O=c1c2ccccc2nc(-c2ccccc2)n1-c1ccccc1	9	8	-12	63	1	.	.
Oc1c(Br)c(Br)c(Br)c(Br)c1Br	.	21	.	101*	.	.	.
O=C1C2CCN(CC2)C12CC2c1ccc(C(F)(F)F)cc1 (stereo not drawn)	15	14	5	-10	-1	.	.
OC(c1cccc(Cl)c1)(c1cccc(Cl)c1)C1CN2CCC1CC2 (stereo not drawn)	-27	74*	53	-19	4	59*	56*
COc1cc2c(c(OC)c1OC)-c1ccc(O)c(=O)cc1C(NC(C)=O)CC2 (stereo not drawn)	90*	69*	22	37	-4	66*	110*
C[C@@H]1O[C@@H](O[C@H]2C[C@@H](O)[C@]3(CO)[C@@H]4C(CC[C@]3(O)C2)[C@@]2(O)CC[C@H](C3COC(=O)C3)[C@@]2(C)C[C@H]4O)[C@H](O)[C@H](O)[C@H]1O (stereo partly drawn)	.	68*	.	83*	.	70*	24
CC(C)(C)c1o[nH]c(=O)c1CC(N)C(=O)O (stereo not drawn)	.	2	.	-6	.	.	.
NC(=O)Cn1cc(C(=O)c2ccccc2)c2ccccc21	17	-16	-2	-4	-4	.	.
CCCCC/C=C\C/C=C\C/C=C\C/C=C\CCCC(=O)Nc1ccc(O)cc1	-10	.	20	85*	107*	.	.
SMILES	aSyn 5UTR inh	Mdm2-MdmX inh	T cruzi repl	CSC inhib	SKKanGAS inh	Mdm2 MdmX conf	FLuc counter
O=c1c2ccccc2[se]n1-c1ccccc1	-24	59*	-26	.	88*	15	.
O=C(Nc1ccc(OC(=O)N2CCCC2)cc1)N1CCOCC1	21	9	0	31	-6	.	.
O=P(Oc1ccccc1)(Oc1ccccc1)N1CCN(c2ccc(F)cc2)CC1	15	30	40	2	-1	.	.
CCOc1cc2c(cc1OCC)-n1cccc1C(c1ccc(OC(F)F)cc1)NC2 (stereo not drawn)	-9	43	24	-6	2	.	.
O=c1c2ccccc2nc(-c2ccccc2)n1-c1ccccc1O	2	19	11	54	-2	.	.
COC(=O)C1=C(c2c(C)noc2C)C[C@@H]2CC[C@H]1N2C(=O)NCCOc1ccccc1	.	7	.	-9	.	.	.
O=[N+]([O-])c1ccc(Cl)c([N+](=O)[O-])c1	.	87*	.	102*	.	10	.

High-throughput results from PubChem BioAssay.
